Source: article PMC11463018 (Journal of Enzyme Inhibition and Medicinal Chemistry, 2024)

What was measured:
HDAC6 = molecular target: T1, HDAC6 (Homo sapiens, UniProt Q9UBN7); assay: In vitro HDAC enzyme assay; format: biochemical
T1 sequence (Q9UBN7 1-1215): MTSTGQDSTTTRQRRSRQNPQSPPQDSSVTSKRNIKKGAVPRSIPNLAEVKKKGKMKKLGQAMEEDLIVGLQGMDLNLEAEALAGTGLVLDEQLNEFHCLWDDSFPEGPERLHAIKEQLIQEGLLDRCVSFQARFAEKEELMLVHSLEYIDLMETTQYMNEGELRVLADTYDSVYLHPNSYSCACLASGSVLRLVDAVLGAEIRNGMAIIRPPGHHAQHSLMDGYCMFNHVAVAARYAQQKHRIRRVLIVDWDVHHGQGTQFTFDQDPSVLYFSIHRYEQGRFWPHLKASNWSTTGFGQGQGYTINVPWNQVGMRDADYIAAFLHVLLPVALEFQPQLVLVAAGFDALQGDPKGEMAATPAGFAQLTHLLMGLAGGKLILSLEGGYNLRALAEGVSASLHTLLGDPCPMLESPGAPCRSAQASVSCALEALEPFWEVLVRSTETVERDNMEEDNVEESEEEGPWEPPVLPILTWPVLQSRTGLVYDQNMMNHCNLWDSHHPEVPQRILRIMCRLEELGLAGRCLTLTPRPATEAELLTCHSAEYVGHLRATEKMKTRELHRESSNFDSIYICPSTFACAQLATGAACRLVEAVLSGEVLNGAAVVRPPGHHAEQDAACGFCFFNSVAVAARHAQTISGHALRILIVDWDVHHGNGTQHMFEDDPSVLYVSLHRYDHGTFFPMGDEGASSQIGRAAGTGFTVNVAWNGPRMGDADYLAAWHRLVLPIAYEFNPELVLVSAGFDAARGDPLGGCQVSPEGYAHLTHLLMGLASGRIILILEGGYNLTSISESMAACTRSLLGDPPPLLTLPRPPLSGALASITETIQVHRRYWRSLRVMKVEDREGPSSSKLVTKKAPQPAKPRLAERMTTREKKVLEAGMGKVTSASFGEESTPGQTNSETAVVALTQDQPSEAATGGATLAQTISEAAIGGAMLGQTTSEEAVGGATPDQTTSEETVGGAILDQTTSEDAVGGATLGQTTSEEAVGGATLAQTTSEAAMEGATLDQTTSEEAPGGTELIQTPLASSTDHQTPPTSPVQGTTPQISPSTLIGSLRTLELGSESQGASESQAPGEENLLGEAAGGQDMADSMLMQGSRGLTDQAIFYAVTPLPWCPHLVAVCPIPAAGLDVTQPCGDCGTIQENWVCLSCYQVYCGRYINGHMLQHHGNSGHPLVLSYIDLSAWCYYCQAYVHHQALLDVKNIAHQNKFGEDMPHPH

JAK1 = JAK1 (Homo sapiens, UniProt P23458); assay: Kinase inhibition assay; format: biochemical
MDA-MB-231 = assay: cells; format: cell-based; conditions: Homo sapiens, MDA-MB-231, read-out: Antiproliferative effect IC50, MDA-MB-231
RPMI-8226 = assay: cells; format: cell-based; conditions: Homo sapiens, RPMI-8226, read-out: Antiproliferative effect IC50, RPMI-8226
[1] = Microsomal stability assay; format: in vitro ADME; conditions: human, human liver microsomes, pH 7.4
Summary of the method: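 Human liver microsomes at 0.8 mg/mL, with magnesium chloride and potassium phosphate buffer (pH 7.4), incubated with test compound at 0.5 μM. Mix prewarmed 5 min at 37 °C, then started with NADPH. Stopped at 0, 5, 10, 15, 30, 60 or 90 min with ice-cold ethyl acetate, spun 4000 rpm for 10 min at 4 °C. Supernatant analysed by LC-MS/MS and half-life determined.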

JAK1, sequence (P23458 whole entry): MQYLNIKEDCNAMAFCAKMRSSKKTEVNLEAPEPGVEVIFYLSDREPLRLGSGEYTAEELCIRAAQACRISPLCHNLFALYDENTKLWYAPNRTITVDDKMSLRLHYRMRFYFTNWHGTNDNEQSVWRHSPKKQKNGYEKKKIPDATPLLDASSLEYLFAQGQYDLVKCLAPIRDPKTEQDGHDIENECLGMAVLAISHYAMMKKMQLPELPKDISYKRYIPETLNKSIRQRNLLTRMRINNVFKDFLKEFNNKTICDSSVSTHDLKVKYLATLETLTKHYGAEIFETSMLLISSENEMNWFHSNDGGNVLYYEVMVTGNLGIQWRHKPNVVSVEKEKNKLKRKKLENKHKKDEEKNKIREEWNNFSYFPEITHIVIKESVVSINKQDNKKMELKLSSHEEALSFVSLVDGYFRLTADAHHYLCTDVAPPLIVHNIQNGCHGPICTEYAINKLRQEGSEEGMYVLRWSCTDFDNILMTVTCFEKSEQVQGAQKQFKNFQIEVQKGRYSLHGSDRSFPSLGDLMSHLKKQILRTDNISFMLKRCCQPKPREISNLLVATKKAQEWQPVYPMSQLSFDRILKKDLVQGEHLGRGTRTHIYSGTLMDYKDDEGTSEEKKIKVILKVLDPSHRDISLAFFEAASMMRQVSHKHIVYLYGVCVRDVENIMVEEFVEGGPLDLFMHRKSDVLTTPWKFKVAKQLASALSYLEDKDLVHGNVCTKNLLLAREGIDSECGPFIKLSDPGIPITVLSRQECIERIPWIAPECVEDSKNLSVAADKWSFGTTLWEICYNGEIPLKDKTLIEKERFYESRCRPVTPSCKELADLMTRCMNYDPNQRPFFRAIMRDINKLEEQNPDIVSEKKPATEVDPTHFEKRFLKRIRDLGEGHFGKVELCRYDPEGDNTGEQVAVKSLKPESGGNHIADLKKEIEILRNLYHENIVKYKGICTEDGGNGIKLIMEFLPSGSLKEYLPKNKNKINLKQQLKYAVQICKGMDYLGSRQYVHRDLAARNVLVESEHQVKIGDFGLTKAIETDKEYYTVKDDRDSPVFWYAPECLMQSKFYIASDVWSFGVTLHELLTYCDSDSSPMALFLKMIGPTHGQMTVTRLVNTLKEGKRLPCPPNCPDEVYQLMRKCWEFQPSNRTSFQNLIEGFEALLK

| SMILES | IC50 (HDAC6) [nM] | IC50 (JAK1) [nM] | IC50 (MDA-MB-231) [nM] | IC50 (RPMI-8226) [nM] | half-life at 0.5 μM [1] [h] |
| --- | --- | --- | --- | --- | --- |
| COc1ccc(-c2cccc3nc(NCc4ccc(C(=O)NO)cc4)nn23)cc1 [Compound 16b, N-hydroxy-4-(((5–(4-methoxyphenyl)-[1,2, 4]triazolo[1,5-a]pyridin-2-yl)amino)methyl)benzamide] | 8.75 ± 0.46 | 146 ± 8.5 | 840 ± 40 | 290 ± 10 | – |
| COc1cccc(-c2cccc3nc(NCc4ccc(C(=O)NO)cc4)nn23)c1 [Compound 16c, N-hydroxy-4-(((5–(3-methoxyphenyl)-[1,2, 4]triazolo[1,5-a]pyridin-2-yl)amino)methyl)benzamide] | 8.4 ± 0.39 | 190 ± 10 | 950 ± 20 | 310 ± 20 | – |
| Cc1cccc(-c2cccc3nc(NCc4ccc(C(=O)NO)cc4)nn23)c1 [Compound 16f, N-hydroxy-4-(((5-(m-tolyl)-[1,2, 4]triazolo[1,5-a]pyridin-2-yl)amino)methyl)benzamide] | 13.7 ± 0.88 | 315 ± 15 | – | – | – |
| Cc1ccccc1-c1cccc2nc(NCc3ccc(C(=O)NO)cc3)nn12 [Compound 16g, N-hydroxy-4-(((5-(o-tolyl)-[1,2, 4]triazolo[1,5-a]pyridin-2-yl)amino)methyl)benzamide] | 16 ± 1.1 | 550 ± 32 | – | – | – |
| O=C(NO)c1ccc(CNc2nc3cccc(-c4cccc(Cl)c4)n3n2)cc1 [Compound 16h, 4-(((5–(3-chlorophenyl)-[1,2, 4]triazolo[1,5-a]pyridin-2-yl)amino)methyl)-N-hydroxybenzamide] | 9.65 ± 0.23 | 365 ± 25 | – | – | – |
| O=C(NO)c1ccc(CNc2nc3cccc(-c4ccc(F)cc4)n3n2)cc1 [Compound 16j, 4-(((5–(4-fluorophenyl)-[1,2, 4]triazolo[1,5-a]pyridin-2-yl)amino)methyl)-N-hydroxybenzamide] | 8.9 ± 0.16 | 295 ± 16 | 880 ± 60 | 280 ± 60 | – |
| O=C(Nc1nc2cccc(-c3ccc(CN4CCS(=O)(=O)CC4)cc3)n2n1)C1CC1 [Filgotinib, reference compound] | – | – | 27200 ± 1500 | 17500 ± 1000 | – |

Other lines, results leading:

| IC50 (HDAC6) [nM] | IC50 (JAK1) [nM] | IC50 (MDA-MB-231) [nM] | IC50 (RPMI-8226) [nM] | half-life at 0.5 μM [1] [h] | SMILES |
| --- | --- | --- | --- | --- | --- |
| 9.5 ± 0.72 | 320 ± 18 | 900 ± 30 | 460 ± 30 | – | O=C(NO)c1ccc(CNc2nc3cccc(-c4ccccc4)n3n2)cc1 [Compound 16a, N-hydroxy-4-(((5-phenyl-[1,2, 4]triazolo[1,5-a]pyridin-2-yl)amino)methyl)benzamide] |
| 10.2 ± 0.8 | 750 ± 30 | – | – | – | COc1ccccc1-c1cccc2nc(NCc3ccc(C(=O)NO)cc3)nn12 [Compound 16d, N-hydroxy-4-(((5–(2-methoxyphenyl)-[1,2, 4]triazolo[1,5-a]pyridin-2-yl)amino)methyl)benzamide] |
| 11 ± 0.7 | 304 ± 16 | – | – | – | Cc1ccc(-c2cccc3nc(NCc4ccc(C(=O)NO)cc4)nn23)cc1 [Compound 16e, N-hydroxy-4-(((5-(p-tolyl)-[1,2, 4]triazolo[1,5-a]pyridin-2-yl)amino)methyl)benzamide] |
| 12.2 ± 0.3 | 400 ± 28 | – | – | – | O=C(NO)c1ccc(CNc2nc3cccc(-c4ccccc4Cl)n3n2)cc1 [Compound 16i, 4-(((5–(2-chlorophenyl)-[1,2, 4]triazolo[1,5-a]pyridin-2-yl)amino)methyl)-N-hydroxybenzamide] |
| 6.15 ± 0.12 | 390 ± 24 | – | – | – | O=C(NO)c1ccc(CNc2nc3cccc(-c4ccc(Cl)c(Cl)c4)n3n2)cc1 [Compound 16k, 4-(((5–(3,4-dichlorophenyl)-[1,2, 4]triazolo[1,5-a]pyridin-2-yl)amino)methyl)-N-hydroxybenzamide] |
| 11.4 ± 0.88 | 460 ± 8 | – | – | – | O=C(NO)c1ccc(CNc2nc3cccc(-c4ccc(C(F)(F)F)cc4)n3n2)cc1 [Compound 16l, N-hydroxy-4-(((5–(4-(trifluoromethyl)phenyl)-[1,2, 4]triazolo[1,5-a]pyridin-2-yl)amino)methyl)benzamide] |
| 20.5 ± 0.78 | 685 ± 50 | – | – | – | O=C(NO)c1ccc(CNc2nc3cccc(-c4cc(C(F)(F)F)cc(C(F)(F)F)c4)n3n2)cc1 [Compound 16m, 4-(((5–(3,5-bis(trifluoromethyl)phenyl)-[1,2, 4]triazolo[1,5-a]pyridin-2-yl)amino)methyl)-N-hydroxybenzamide] |
| – | – | – | – | 6.8 | O=C(CCCCCCC(=O)Nc1ccccc1)NO [SAHA, vorinostat, reference compound] |
